Results taken from BindingDB's records for doi:10.1021/jm00399a033 (Schering-Plough, 1988).

Molecular target: T1, Angiotensin-converting enzyme (Oryctolagus cuniculus, UniProt P12822)
T1 sequence (P12822 whole entry): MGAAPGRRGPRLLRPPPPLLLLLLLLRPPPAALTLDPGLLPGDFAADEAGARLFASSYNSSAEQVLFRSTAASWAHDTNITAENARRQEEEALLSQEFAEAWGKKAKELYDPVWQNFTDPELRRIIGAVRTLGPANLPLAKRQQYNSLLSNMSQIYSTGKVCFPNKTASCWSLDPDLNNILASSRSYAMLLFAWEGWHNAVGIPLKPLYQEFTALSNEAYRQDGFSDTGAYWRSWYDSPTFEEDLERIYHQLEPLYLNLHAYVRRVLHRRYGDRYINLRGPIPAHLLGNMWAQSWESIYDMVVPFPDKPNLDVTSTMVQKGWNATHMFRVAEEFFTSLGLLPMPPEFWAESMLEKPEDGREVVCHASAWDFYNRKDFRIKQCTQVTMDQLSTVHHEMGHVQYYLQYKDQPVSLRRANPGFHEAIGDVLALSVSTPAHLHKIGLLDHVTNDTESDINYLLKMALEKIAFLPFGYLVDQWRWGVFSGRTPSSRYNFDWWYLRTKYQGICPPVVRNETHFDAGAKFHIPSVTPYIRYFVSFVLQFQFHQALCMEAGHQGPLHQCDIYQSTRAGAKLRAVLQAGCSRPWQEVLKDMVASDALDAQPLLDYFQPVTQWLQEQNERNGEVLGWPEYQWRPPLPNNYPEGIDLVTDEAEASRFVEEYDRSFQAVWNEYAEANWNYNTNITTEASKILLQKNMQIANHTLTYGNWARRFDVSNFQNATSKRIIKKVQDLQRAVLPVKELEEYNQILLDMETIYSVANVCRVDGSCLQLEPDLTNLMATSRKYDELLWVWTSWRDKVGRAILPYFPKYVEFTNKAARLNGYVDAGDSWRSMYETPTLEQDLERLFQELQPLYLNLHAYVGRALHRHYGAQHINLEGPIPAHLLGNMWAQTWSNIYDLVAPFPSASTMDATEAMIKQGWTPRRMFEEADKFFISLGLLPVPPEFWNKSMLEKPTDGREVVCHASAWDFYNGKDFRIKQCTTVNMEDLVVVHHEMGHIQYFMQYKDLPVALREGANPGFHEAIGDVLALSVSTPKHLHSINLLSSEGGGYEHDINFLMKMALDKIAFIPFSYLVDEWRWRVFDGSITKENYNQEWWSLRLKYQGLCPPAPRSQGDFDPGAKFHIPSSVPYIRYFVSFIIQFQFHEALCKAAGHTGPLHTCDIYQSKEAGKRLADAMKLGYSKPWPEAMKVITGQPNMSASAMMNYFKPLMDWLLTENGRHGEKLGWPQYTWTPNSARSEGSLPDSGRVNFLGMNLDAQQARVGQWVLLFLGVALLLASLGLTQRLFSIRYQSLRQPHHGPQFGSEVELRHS
Test: In vitro inhibition of Angiotensin I converting enzyme with relative to captopril(=1)
Procedure, shortened: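 Crude ACE from rabbit lung acetone powder extracted in 50 mM potassium phosphate pH 8.3, spun 40000g. Final assay: 100 mM phosphate pH 8.3, 300 mM NaCl, 5 mM hippuryl-His-Leu; enzyme added last, 30 min at 37 °C, stopped with HCl. Hippuric acid extracted into EtOAc, dried, redissolved in water, read by absorbance.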

IC50: 200 nM
Compound: O=C(O)[C@@H]1CCCN1C(=O)CCS
